Assay outcomes: PubChem, several laboratories
TDP2 absorb = TDP2 (human) inhibition, absorbance primary screen | O95551 | recombinant TDP2, T5PNP hydrolysis, p-nitrophenol absorbance 415 nm | inhibition, % at 12.8 µM | 370,000 compounds, 0.34% hits;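 active = inhibition above the mean of all tested compounds plus 3 SD, set per campaign, cut at about 25% in these data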;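 also: 0% = DMSO with enzyme and 100% = buffer with substrate but no TDP2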
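Test system: human TDP2 enzyme; Input: 120 nM TDP2 per well; Buffer or medium: Mg2+-containing Tris-HCl buffer, pH 7.5; Reagent: 5 mM T5PNP; Dosing: 12.8 µM single point, 1% DMSO; Incubation: reaction 2 h, 37 °C; Detection: p-Nitrophenol epi absorbance; Read-out: % inhibition relative to enzyme-containing and enzyme-free wells; Replicates: single well per compound.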
LEDGF integ inh = blocks HIV-1 LEDGF/p75-dependent DNA integration; TR-FRET IN-LEDGF/p75 DNA integration, Eu/Cy5; inhibition, % at 3.7 µM; 370,000 compounds, 0.64% hits;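 active = inhibition above the screen-wide mean plus 3 SD, cut at about 13% in these data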;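 also: signal is the Cy5 over europium emission ratio at 671 and 618 nm; 0% = plate median of compound wells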
UHRF1 MBD2 ctr = human UHRF1 methylated DNA binding inhibitors | Q96T88 | UHRF1 binding to methylated oligo, TR-FRET | inhibition, % at 4.4 µM | 370,000 compounds, 0.75% hits | AID 687016; in the data active = inhibition above about 21%;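 also: UHRF1 SRA domain binding a hemimethylated CpG hairpin DNA probe; 0% = median of test compound wells and 100% = reference inhibitor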
MBD2 inh = blocks human MBD2 binding to methylated DNA | Q9UBB5 | TR-FRET, MBD2 binding to methylated oligonucleotide | inhibition, % at 4.4 µM | 370,000 compounds, 0.31% hits | AID 686964; in the data active = inhibition above about 13%
NSD2 HMT inh = inhibitors of human histone methyltransferase NSD2. NSD2 peptide methylation, AlphaScreen, 120 min. inhibition, % at 12.5 µM. AID 743445. 310,000 compounds, 0.54% hits. O96028; in the data active = inhibition above about 50%
CASP6 VEID inh = inhibitors of human caspase-6 | P55212 | purified caspase-6, Z-VEID-R110 cleavage fluorescence | inhibition, % at 12.5 µM | 350,000 compounds, 0.53% hits;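 active = mean inhibition across replicates at least about 35%, with every replicate also reaching that limit, limit read from the data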;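 also: 0% = median of neutral control wells and 100% = no fluorescence left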
IN multimer up = HIV-1 integrase multimerization activation, counter-screen | activation, % at 7.7 µM | 2,000 compounds, 17% hits | shares compounds with LEDGF integ inh | TR-FRET HIV-1 integrase multimerization, biochemical; in the data active = activation above about 8.9%
TR-FRET interf = counter-screen for LEDGF/p75 integration inhibitors: TR-FRET optical interference | shares compounds with LEDGF integ inh | TR-FRET optical interference counterscreen, HIV-1 IN multimerization | inhibition, % at 7.7 µM | 2,000 tested, under 10 active;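 active = inhibition above the mean over all tested compounds plus 3 SD, which no compound reached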;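 also: 0% = integrase with antibodies and DMSO and 100% = antibodies without integrase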
IN-LEDGF confirm = LEDGF/p75-dependent HIV-1 integration inhibition, confirmation | shares compounds with LEDGF integ inh | TR-FRET LEDGF/p75-dependent HIV-1 integration, biochemical | inhibition, % at 3.7 µM | 2,000 compounds, 36% hits | AID 1053136; in the data active = inhibition above about 14%
Starred values were filed as active, the others as inactive. Only some compounds are listed: those with a hit (about 1.9% of all), similar ones and a draw of the others.

How did COc1ccc2nc(-c3ccccc3)cc(OC)c2c1 do in these assays?
TDP2 absorb: -4.8; LEDGF integ inh: -2.4; UHRF1 MBD2 ctr: -2.8; MBD2 inh: -3.5; NSD2 HMT inh: -4.5; CASP6 VEID inh: -3.2

What do the screens show for `COCC(=O)N1CCC(Oc2ccc(C(=O)N3CCCCCC3)cc2)CC1`?
TDP2 absorb: -1.4; LEDGF integ inh: 28.2*; UHRF1 MBD2 ctr: 0.7; MBD2 inh: 2.0; NSD2 HMT inh: 0.0; CASP6 VEID inh: -3.4; IN multimer up: -0.7; TR-FRET interf: 3.6; IN-LEDGF confirm: 0.4

Results for C/C=C/c1ccc([C@H]2[C@@H](CO)N(C(=O)CC)[C@@H]2CN(C)C(=O)NC(C)C)cc1 ?
CASP6 VEID inh: -0.2

What do the screens show for `Cc1c(/C=C2\SC(=O)N(CC(=O)Nc3ccc4c(c3)OCO4)C2=O)c2ccccc2n1C`?
TDP2 absorb: 10.6; LEDGF integ inh: -3.0; UHRF1 MBD2 ctr: -1.6; MBD2 inh: 0.1; NSD2 HMT inh: 0.5; CASP6 VEID inh: -0.9

What do the screens show for `Cc1ccc(C)n1-c1sc2c(c1C(=O)O)CCCC2`?
TDP2 absorb: 16.5; LEDGF integ inh: 25.3*; UHRF1 MBD2 ctr: 45.7*; MBD2 inh: 12.2; CASP6 VEID inh: 51.9*; IN multimer up: 0.7; TR-FRET interf: -3.4; IN-LEDGF confirm: 25.4*

What do the screens show for `O=C(NC[C@@H]1N[C@@H](CO)[C@@H]1c1ccc(-c2ccccc2F)cc1)c1ccccn1`?
CASP6 VEID inh: -1.6

Results for Clc1cccc(Oc2cnns2)c1Cl ?
TDP2 absorb: 6.2; LEDGF integ inh: 16.9*; UHRF1 MBD2 ctr: 3.2; MBD2 inh: 1.0; NSD2 HMT inh: -1.6; IN multimer up: 2.0; TR-FRET interf: -7.0; IN-LEDGF confirm: -4.8

What do the screens show for `COC(=O)C1=C(O)/C(=C\c2ccc(CNS(=O)(=O)c3ccc(Cl)cc3)o2)N=C1C`?
TDP2 absorb: 0.6; LEDGF integ inh: 52.7*; UHRF1 MBD2 ctr: 13.4; MBD2 inh: -0.1; NSD2 HMT inh: -1.5; CASP6 VEID inh: 49.1*; IN multimer up: 4.6; TR-FRET interf: -23.0; IN-LEDGF confirm: 14.4*

Results for C/C=C/c1ccc2c(c1)O[C@H](CN(C)C(=O)c1ccccc1)[C@H](C)CN([C@@H](C)CO)S2(=O)=O ?
CASP6 VEID inh: -1.1

What do the screens show for `COc1ccc(-c2cc(C(=O)Nc3ccc(S(=O)(=O)Nc4ncccn4)cc3)c3ccccc3n2)cc1`?
TDP2 absorb: -1.3; LEDGF integ inh: -1.3; UHRF1 MBD2 ctr: 0.8; MBD2 inh: 2.5; NSD2 HMT inh: 1.8; CASP6 VEID inh: -1.0

How did C[C@H]1CN([C@@H](C)CO)C(=O)Cc2cc(NS(=O)(=O)c3ccccc3)ccc2O[C@H]1CN(C)Cc1ccc2c(c1)OCO2 do in these assays?
CASP6 VEID inh: -0.3

Results for O=C(NC1CCCC1)C(c1cccnc1)N(Cc1ccc(F)cc1)C(=O)c1csnn1 (configuration not stated) ?
TDP2 absorb: 20.9; LEDGF integ inh: 20.6*; UHRF1 MBD2 ctr: -0.3; MBD2 inh: 1.1; NSD2 HMT inh: -2.3; CASP6 VEID inh: 1.0; IN multimer up: 0.4; TR-FRET interf: -2.1; IN-LEDGF confirm: -5.8

Results for Cc1cc(C)c2c(N)c(S(=O)c3ccc(C(C)(C)C)cc3)sc2n1 (configuration not stated) ?
TDP2 absorb: -5.2; LEDGF integ inh: 36.2*; UHRF1 MBD2 ctr: 0.7; MBD2 inh: -1.1; NSD2 HMT inh: 0.0; IN multimer up: 0.8; TR-FRET interf: -3.9; IN-LEDGF confirm: -3.9

How did CCc1nc2sc3ccccc3c(=O)c2c(=O)n1Cc1ccco1 do in these assays?
TDP2 absorb: 5.9; LEDGF integ inh: 7.6; UHRF1 MBD2 ctr: 6.2; MBD2 inh: -0.6; NSD2 HMT inh: 1.3
